# In paper PMC7442746 (ACS chemical biology, 2020):
# Experiments:
# [1] = molecular target: T1, recombinant human HDAC10 (TwinStrep-HDAC10 fusion protein) (Homo sapiens, UniProt Q969S8); test: Differential scanning fluorimetry; type: binding; conditions: protein 3 μM, inhibitor 6 μM; for melting temperature (Tm) of TwinStrep-HDAC10 with inhibitor: Tm 65.90 °C with 0.6% DMSO, n = 2
# T1 sequence (Q969S8 1-669): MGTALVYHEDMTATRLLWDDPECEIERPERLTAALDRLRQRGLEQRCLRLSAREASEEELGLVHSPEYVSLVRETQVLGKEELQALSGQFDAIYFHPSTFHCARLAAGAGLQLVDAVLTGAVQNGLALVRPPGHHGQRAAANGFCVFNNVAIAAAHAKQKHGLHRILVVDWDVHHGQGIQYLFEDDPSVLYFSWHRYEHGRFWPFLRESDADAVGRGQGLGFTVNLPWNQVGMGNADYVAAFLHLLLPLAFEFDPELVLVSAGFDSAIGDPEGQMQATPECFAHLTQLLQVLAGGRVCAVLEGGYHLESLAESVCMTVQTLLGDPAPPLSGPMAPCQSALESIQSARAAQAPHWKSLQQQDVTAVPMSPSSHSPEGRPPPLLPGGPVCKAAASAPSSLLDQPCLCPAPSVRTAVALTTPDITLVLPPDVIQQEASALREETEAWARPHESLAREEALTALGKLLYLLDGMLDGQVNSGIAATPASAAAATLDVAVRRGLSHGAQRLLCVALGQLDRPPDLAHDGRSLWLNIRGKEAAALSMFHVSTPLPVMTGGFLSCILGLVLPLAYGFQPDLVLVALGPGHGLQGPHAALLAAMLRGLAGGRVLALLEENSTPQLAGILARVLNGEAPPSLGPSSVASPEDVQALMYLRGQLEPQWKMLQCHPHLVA
# How it was run: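 Nano-DSF on recombinant human HDAC10 with an N-terminal TwinStrep tag. Protein at 3 μM and test compound at 6 μM (protein:inhibitor 1:2). Controls were protein alone and protein with DMSO, each run once. Compound runs were done twice and Tm reported as the mean of the two. Thermal shift was taken as the Tm change from the DMSO control.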
# [2] = test system: HDAC10 over HDAC6; conditions: cited from earlier work
# [3] = test system: human HDAC10; conditions: oxa analogue weaker than Tubastatin A; cited from earlier work
compound,measurement,setting,value
"CN1CCc2c(c3ccccc3n2Cc2ccc(C(=O)NO)cc2)C1 [Tubastatin A, reference compound]",melting temperature (Tm) of TwinStrep-HDAC10 with inhibitor,[1],72.94 ± 0.08 °C
same,selectivity for inhibition of HDAC10 compared to HDAC6,[2],~8 fold
O=C(NO)c1ccc(Cn2c3c(c4ccccc42)COCC3)cc1 [oxa-Tubastatin A],difference in HDAC10 binding affinity between Tubastatin A and its oxa analogue,[3],52 fold
same,melting temperature (Tm) of TwinStrep-HDAC10 with inhibitor,[1],67.27 ± 0.01 °C
same,thermal shift,[1]; relative to DMSO control,1.37 °C
